“Also recorded” adds a separate entry of the source.
Experiment: Phase 1 study CC-90011-ST-001: safety, adverse events
Type: in vivo, human
Outline: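 Treated population: all patients given at least one oral dose of test compound (once weekly, 28-day cycles; expansion 60 mg). Adverse events were graded by NCI CTCAE v4.03. Dose reductions were permitted in any cycle, including cycle 1. Treatment could be interrupted for up to 4 weeks, until toxicity returned to grade ≤1 or baseline.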

[1] = dose escalation, n = 50, patients (%)
[2] = dose expansion, NEN, n = 16, patients (%)
[3] = dose expansion, R/R MZL, n = 3, patients (%)
[4] = dose expansion, n = 19, patients (%)

## COc1ccc(-c2c(-c3ccc(C#N)c(F)c3)nc(N3CCC(N)CC3)n(C)c2=O)cc1F [CC‐90011]
[1]
  TEAE any grade: Abdominal pain: 7 (14)
  TEAE any grade: Acute kidney injury: 1 (2)
  TEAE any grade: Anemia: 14 (28)
  TEAE any grade: Arthralgia: 9 (18)
  TEAE any grade: Back pain: 7 (14)
  TEAE any grade: Bone pain: 1 (2)
  TEAE any grade: Bronchitis: 2 (4)
  TEAE any grade: Constipation: 11 (22)
  TEAE any grade: Cough: 6 (12)
  TEAE any grade: Decreased appetite: 10 (20)
  TEAE any grade: Diarrhea: 10 (20)
  TEAE any grade: Dizziness: 3 (6)
  TEAE any grade: Dysgeusia: 3 (6)
  TEAE any grade: Dyspnea: 5 (10)
  TEAE any grade: Epistaxis: 2 (4)
  TEAE any grade: Fatigue/asthenia: 24 (48)
  TEAE any grade: Headache: 5 (10)
  TEAE any grade: Hepatic pain: 1 (2)
  TEAE any grade: Hypokalemia: 5 (10)
  TEAE any grade: Increased ALT: 6 (12)
  TEAE any grade: Increased AST: 6 (12)
  TEAE any grade: Lipase increased: 2 (4)
  TEAE any grade: Musculoskeletal pain: 1 (2)
  TEAE any grade: Nausea: 11 (22)
  TEAE any grade: Neutropenia: 6 (12)
  TEAE any grade: Peripheral sensory neuropathy: 2 (4)
  TEAE any grade: Pruritus: 3 (6)
  TEAE any grade: Pyrexia: 10 (20)
  TEAE any grade: Sciatica: 1 (2)
  TEAE any grade: Thrombocytopenia: 23 (46)
  TEAE any grade: Tumor pain: 5 (10)
  TEAE any grade: Vomiting: 14 (28)
  TEAE any grade: ≥1 event: 48 (96)
  TEAE grade 3/4: Abdominal pain: 0 (0)
  TEAE grade 3/4: Acute kidney injury: 0 (0)
  TEAE grade 3/4: Anemia: 3 (6)
  TEAE grade 3/4: Arthralgia: 0 (0)
  TEAE grade 3/4: Back pain: 0 (0)
  TEAE grade 3/4: Bone pain: 1 (2)
  TEAE grade 3/4: Bronchitis: 0 (0)
  TEAE grade 3/4: Constipation: 0 (0)
  TEAE grade 3/4: Cough: 0 (0)
  TEAE grade 3/4: Decreased appetite: 1 (2)
  TEAE grade 3/4: Diarrhea: 1 (2)
  TEAE grade 3/4: Dizziness: 0 (0)
  TEAE grade 3/4: Dysgeusia: 0 (0)
  TEAE grade 3/4: Dyspnea: 0 (0)
  TEAE grade 3/4: Epistaxis: 0 (0)
  TEAE grade 3/4: Fatigue/asthenia: 1 (2)
  TEAE grade 3/4: Headache: 0 (0)
  TEAE grade 3/4: Hepatic pain: 0 (0)
  TEAE grade 3/4: Hypokalemia: 1 (2)
  TEAE grade 3/4: Increased ALT: 2 (4)
  TEAE grade 3/4: Increased AST: 1 (2)
  TEAE grade 3/4: Lipase increased: 2 (4)
  TEAE grade 3/4: Musculoskeletal pain: 0 (0)
  TEAE grade 3/4: Nausea: 0 (0)
  TEAE grade 3/4: Neutropenia: 4 (8)
  TEAE grade 3/4: Peripheral sensory neuropathy: 0 (0)
  TEAE grade 3/4: Pruritus: 0 (0)
  TEAE grade 3/4: Pyrexia: 0 (0)
  TEAE grade 3/4: Sciatica: 0 (0)
  TEAE grade 3/4: Thrombocytopenia: 12 (24)
  TEAE grade 3/4: Tumor pain: 1 (2)
  TEAE grade 3/4: Vomiting: 0 (0)
  TEAE grade 3/4: ≥1 event: 24 (48)
Dose expansion
  TEAE leading to treatment discontinuation: No patients; also recorded: none of the TEAEs
  febrile neutropenia: no febrile neutropenia was observed
Dose expansion, 19 patients
  anemia leading to a dose reduction, patients: 5%
  hematologic events leading to a dose interruption, patients: 47%
  neutropenia leading to a dose reduction, patients: 5%
  patients with at least one TEAE leading to a dose interruption: 58%
  patients with at least one TEAE leading to a dose reduction: 26%
  thrombocytopenia leading to a dose reduction, patients: 26%
Dose expansion, NEN cohort, n=16
  TRAE grade 3/4: Thrombocytopenia: 6 n (%)
[2]
  TEAE any grade: Abdominal pain: 0 (0)
  TEAE any grade: Acute kidney injury: 1 (6)
  TEAE any grade: Anemia: 6 (38)
  TEAE any grade: Arthralgia: 6 (38)
  TEAE any grade: Back pain: 1 (6)
  TEAE any grade: Bone pain: 2 (13)
  TEAE any grade: Bronchitis: 2 (13)
  TEAE any grade: Constipation: 5 (31)
  TEAE any grade: Cough: 3 (19)
  TEAE any grade: Decreased appetite: 3 (19)
  TEAE any grade: Diarrhea: 5 (31)
  TEAE any grade: Dizziness: 2 (13)
  TEAE any grade: Dysgeusia: 4 (25)
  TEAE any grade: Dyspnea: 2 (13)
  TEAE any grade: Epistaxis: 3 (19)
  TEAE any grade: Fatigue/asthenia: 9 (56)
  TEAE any grade: Headache: 0 (0)
  TEAE any grade: Hepatic pain: 2 (13)
  TEAE any grade: Hypokalemia: 2 (13)
  TEAE any grade: Increased ALT: 0 (0)
  TEAE any grade: Increased AST: 1 (6)
  TEAE any grade: Lipase increased: 2 (13)
  TEAE any grade: Musculoskeletal pain: 1 (6)
  TEAE any grade: Nausea: 5 (31)
  TEAE any grade: Neutropenia: 3 (19)
  TEAE any grade: Peripheral sensory neuropathy: 2 (13)
  TEAE any grade: Pruritus: 2 (13)
  TEAE any grade: Pyrexia: 0 (0)
  TEAE any grade: Sciatica: 2 (13)
  TEAE any grade: Tumor pain: 0 (0)
  TEAE any grade: Vomiting: 2 (13)
  TEAE grade 3/4: Abdominal pain: 0 (0)
  TEAE grade 3/4: Acute kidney injury: 0 (0)
  TEAE grade 3/4: Anemia: 1 (6)
  TEAE grade 3/4: Arthralgia: 0 (0)
  TEAE grade 3/4: Back pain: 0 (0)
  TEAE grade 3/4: Bone pain: 0 (0)
  TEAE grade 3/4: Bronchitis: 0 (0)
  TEAE grade 3/4: Constipation: 0 (0)
  TEAE grade 3/4: Cough: 0 (0)
  TEAE grade 3/4: Decreased appetite: 0 (0)
  TEAE grade 3/4: Diarrhea: 0 (0)
  TEAE grade 3/4: Dizziness: 0 (0)
  TEAE grade 3/4: Dysgeusia: 0 (0)
  TEAE grade 3/4: Dyspnea: 0 (0)
  TEAE grade 3/4: Epistaxis: 0 (0)
  TEAE grade 3/4: Headache: 0 (0)
  TEAE grade 3/4: Hepatic pain: 1 (6)
  TEAE grade 3/4: Hypokalemia: 0 (0)
  TEAE grade 3/4: Increased ALT: 0 (0)
  TEAE grade 3/4: Increased AST: 0 (0)
  TEAE grade 3/4: Lipase increased: 0 (0)
  TEAE grade 3/4: Musculoskeletal pain: 0 (0)
  TEAE grade 3/4: Nausea: 0 (0)
  TEAE grade 3/4: Peripheral sensory neuropathy: 0 (0)
  TEAE grade 3/4: Pruritus: 0 (0)
  TEAE grade 3/4: Pyrexia: 0 (0)
  TEAE grade 3/4: Sciatica: 0 (0)
  TEAE grade 3/4: Tumor pain: 0 (0)
  TEAE grade 3/4: Vomiting: 0 (0)
[3]
  TEAE any grade: Abdominal pain: 0 (0)
  TEAE any grade: Acute kidney injury: 1 (33)
  TEAE any grade: Anemia: 1 (33)
  TEAE any grade: Arthralgia: 0 (0)
  TEAE any grade: Back pain: 0 (0)
  TEAE any grade: Bone pain: 1 (33)
  TEAE any grade: Bronchitis: 0 (0)
  TEAE any grade: Constipation: 1 (33)
  TEAE any grade: Cough: 1 (33)
  TEAE any grade: Decreased appetite: 0 (0)
  TEAE any grade: Diarrhea: 0 (0)
  TEAE any grade: Dizziness: 0 (0)
  TEAE any grade: Dysgeusia: 0 (0)
  TEAE any grade: Dyspnea: 1 (33)
  TEAE any grade: Epistaxis: 0 (0)
  TEAE any grade: Headache: 0 (0)
  TEAE any grade: Hepatic pain: 0 (0)
  TEAE any grade: Hypokalemia: 0 (0)
  TEAE any grade: Increased ALT: 0 (0)
  TEAE any grade: Increased AST: 0 (0)
  TEAE any grade: Lipase increased: 0 (0)
  TEAE any grade: Musculoskeletal pain: 0 (0)
  TEAE any grade: Nausea: 1 (33)
  TEAE any grade: Neutropenia: 1 (33)
  TEAE any grade: Peripheral sensory neuropathy: 0 (0)
  TEAE any grade: Pruritus: 0 (0)
  TEAE any grade: Pyrexia: 0 (0)
  TEAE any grade: Sciatica: 0 (0)
  TEAE any grade: Tumor pain: 1 (33)
  TEAE any grade: Vomiting: 0 (0)
  TEAE grade 3/4: Abdominal pain: 0 (0)
  TEAE grade 3/4: Acute kidney injury: 0 (0)
  TEAE grade 3/4: Anemia: 0 (0)
  TEAE grade 3/4: Arthralgia: 0 (0)
  TEAE grade 3/4: Back pain: 0 (0)
  TEAE grade 3/4: Bone pain: 0 (0)
  TEAE grade 3/4: Bronchitis: 0 (0)
  TEAE grade 3/4: Constipation: 0 (0)
  TEAE grade 3/4: Cough: 0 (0)
  TEAE grade 3/4: Decreased appetite: 0 (0)
  TEAE grade 3/4: Diarrhea: 0 (0)
  TEAE grade 3/4: Dizziness: 0 (0)
  TEAE grade 3/4: Dysgeusia: 0 (0)
  TEAE grade 3/4: Dyspnea: 0 (0)
  TEAE grade 3/4: Epistaxis: 0 (0)
  TEAE grade 3/4: Fatigue/asthenia: 0 (0)
  TEAE grade 3/4: Headache: 0 (0)
  TEAE grade 3/4: Hepatic pain: 0 (0)
  TEAE grade 3/4: Hypokalemia: 0 (0)
  TEAE grade 3/4: Increased ALT: 0 (0)
  TEAE grade 3/4: Increased AST: 0 (0)
  TEAE grade 3/4: Lipase increased: 0 (0)
  TEAE grade 3/4: Musculoskeletal pain: 0 (0)
  TEAE grade 3/4: Nausea: 0 (0)
  TEAE grade 3/4: Peripheral sensory neuropathy: 0 (0)
  TEAE grade 3/4: Pruritus: 0 (0)
  TEAE grade 3/4: Pyrexia: 0 (0)
  TEAE grade 3/4: Sciatica: 0 (0)
  TEAE grade 3/4: Thrombocytopenia: 0 (0)
  TEAE grade 3/4: Tumor pain: 0 (0)
  TEAE grade 3/4: Vomiting: 0 (0)
[4]
  TEAE any grade: ≥1 event: 19 (100)
  TEAE grade 3/4: ≥1 event: 13 (68)
Dose expansion, n=19
  Serious TEAE: Anemia: 1 n (%)
  Serious TEAE: Biliary tract infection: 1 n (%)
  Serious TEAE: Chest pain: 1 n (%)
  Serious TEAE: Fatigue: 1 n (%)
  Serious TEAE: General health deterioration: 1 n (%)
  Serious TEAE: Hepatic hemorrhage: 1 n (%)
  Serious TEAE: Hepatic pain: 1 n (%)
  Serious TEAE: Oxygen saturation decreased: 1 n (%)
  Serious TEAE: Pulmonary hemorrhage: 1 n (%)
  Serious TEAE: Respiratory failure: 1 n (%)
  Serious TEAE: Thrombocytopenia: 1 n (%)
  Serious TEAE: Upper respiratory tract infection: 1 n (%)
Dose expansion, upper respiratory tract infection, not considered treatment-related
  TEAE with an outcome of death: One patient
follow-up of approximately 5 years and >4 years of treatment
  new safety concerns or late toxicities with longer follow-up: No new safety concerns or late toxicities were identified

— article PMC9540525 (Cancer, 2022)
